96 molecules from ChEMBL document CHEMBL4513216, “Probing the Open Global Health Chemical Diversity Library for Multistage-Active Starting Points for Next-Generation Antimalarials” (ACS Infect Dis, 2020) can be followed below.

This data set can be described thus: Toxicity liver stage against HepG2, at 10uM. It is filed as cell-based. Set-up: test concentration 10 uM, cell line HepG2-A16-CD81EGFP. Particulars: human, HepG2-A16-CD81EGFP cells; read-out: INHIBITION
An outline of the steps:
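Uninfected HepG2-A16-CD81EGFP cells, 3 × 10^3 per well, 1536-well, plated on prespotted compound at 10 μM final, parasite-free screening media added to match infected plates; puromycin 10 μM positive, DMSO 0.5% negative; run in parallel with 48 h PbLuc assay at 37 °C, 5% CO2; viability by CellTiter-Glo luminescence, normalized to controls.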
In the case of `CC(C)c1ccc(C(=O)O)cc1S(=O)(=O)Nc1ccc(=O)n(C)c1`, the cytotoxicity at 10 µM is -13.1%.
Turning to `c1cncc(OC[C@@]23CCC[C@@H]2CN(C2CCOCC2)C3)c1`, the cytotoxicity at 10 µM was -0.0916%.
Take `CN(CC(=O)NC(N)=O)CC1(c2ccc(Br)cc2)CC1`: the cytotoxicity at 10 µM worked out at 0.913%.
As to `CCC(=O)N1CCCN(Cn2nc(C)c(Br)c2C)CC1`, the cytotoxicity at 10 µM amounted to 6.1%.
Consider `CCCN(Cc1cccnc1)C(=O)C1CCCN(C)C1` (stereo unspecified), for which the cytotoxicity at 10 µM stood at 9.77%.
In the case of `CCc1nc(CN2CCCN(Cc3noc(C4CC4)n3)CC2)cs1`, the cytotoxicity at 10 µM is -7.35%.
In the case of `CNC(=O)c1cccnc1Oc1ccccc1`, the cytotoxicity at 10 µM turned out to be 2.84%.
In the case of `O=C(Cc1cccc2cccnc12)N1CCCN(c2cccnn2)CC1`, the cytotoxicity at 10 µM was -5.1%.
In the case of `CN(c1ncccc1C#N)C1CCN(CCc2ccncc2)CC1`, the cytotoxicity at 10 µM was found to be 28.7%.
On to `Cn1nccc1C(=O)N1CCOC(Cc2ccc(Cl)cc2)C1` (stereo unspecified), for which the cytotoxicity at 10 µM was -26%.
As for `COCC1CN(C(=O)c2cccs2)Cc2nccn2C1` (stereo unspecified), the figure is -104%; as for `Cc1cs/c(=N\C(=O)c2c3c(nc4onc(C)c24)CCC3)[nH]1`, 1.26%; as for `CC(C)C(C)(C#N)NC(=O)Cn1cc(Cl)cn1` (stereo unspecified), 1.18%.
For `Cc1ccsc1CNC(=O)c1ccc2c(c1)CCC(=O)N2`, the cytotoxicity at 10 µM was determined as 4.91%.
`COC1CCN(C(=O)Cc2csc(-c3ccc(F)cc3)n2)CC1`: the cytotoxicity at 10 µM was -6.16%.
Turning to `O=C(O)[C@@H]1CN(C(=O)CN2Cc3ccccc3C2)C[C@H]1c1ccncc1`, the cytotoxicity at 10 µM came out at 4.85%.
As to `CC(C)CCN1C2(CCN(Cc3nccs3)C2)c2ccccc2S1(=O)=O` (stereo unspecified), the cytotoxicity at 10 µM is -65%.
Under `Cn1cc(CN2C[C@@H]3CN(Cc4ccoc4)CCO[C@@H]3C2)cn1` stands 6.97%; under `O=C(NCC1CCN(C(=O)c2ccoc2)CC1)c1ccccc1Br`, -12.3%.
Turning to `O[C@H]1[C@H](n2cc(-c3ccccc3)nn2)c2ccccc2C12CCNCC2`, the cytotoxicity at 10 µM worked out at 7.62%.
As for `Cc1ccccc1C(=O)N1CC[C@@H](N(C)C)[C@@H]1Cc1cnn(C)c1`, the figure is -71%.
Consider `CCC(C)N1CCC2(CC1)CN(c1cncnc1)C(=O)CO2` (stereo unspecified), for which the cytotoxicity at 10 µM is -0.414%.
Regarding `Cc1noc(-c2cnc(NC(C)C)nc2-c2ccco2)c1C`, the cytotoxicity at 10 µM is -0.275%.
On to `CCN(CC)c1nc2sc(C(=O)N3CCNC(=O)C3)cc2s1`, for which the cytotoxicity at 10 µM was -4.29%.
As for `CN(Cc1nnc(-c2ccco2)o1)CC1CCCN1c1cccnn1` (stereo unspecified), the cytotoxicity at 10 µM was determined as 5.68%.
On to `CCN(C(c1cccnc1)c1ccc2c(c1)CCO2)S(C)(=O)=O` (stereo unspecified), for which the cytotoxicity at 10 µM is -8.28%.
As to `COC1CCN(S(=O)(=O)N2CC(c3ccccc3)C(C)(C)C2)CC1` (stereo unspecified), the cytotoxicity at 10 µM worked out at 3.64%.
As for `Cc1noc(C)c1-c1cncc(CC2CCN(C(=O)c3cc[nH]n3)C2)n1` (stereo unspecified), the figure is -17.4%.
On to `O=C1CN(C(=O)C2CCC3(CC2)CNC(=O)c2ccccc2O3)CCN1` (stereo unspecified), for which the cytotoxicity at 10 µM is -11.6%.
As for `CC1CN(C)c2ccccc2CN1C(=O)c1cc(C#N)cn1C` (stereo unspecified), the cytotoxicity at 10 µM came out at 14.6%.
In the case of `OC(COCc1ccccc1)CN1CC(n2cccn2)C1` (stereo unspecified), the cytotoxicity at 10 µM is 1.95%.
As for `CCN(C(=O)COc1nc(Cc2ccc(F)cc2)no1)C1CC1`, the cytotoxicity at 10 µM is 5.09%.
With `c1cc(-c2ccc3c(c2)CCC32CCN(c3nncs3)CC2)ccn1`, the cytotoxicity at 10 µM is 20.4%.
As to `CC(C)CN1CC(c2nc(C3CC3)n[nH]2)CC1=O` (stereo unspecified), the cytotoxicity at 10 µM was -1.64%.
On to `Fc1cccnc1O[C@H]1CN(Cc2ccoc2)[C@@H]2CCCO[C@H]12`, for which the cytotoxicity at 10 µM was -0.908%.
As for `CCn1cnnc1C1CCN(C(=O)c2cccc(C)c2C)CC1`, the figure is -3.61%; as for `Cc1csc(CCNC(=O)C2CCCN(C3CCOCC3)C2)n1` (stereo unspecified), 3.01%; as for `CS(=O)(=O)N1CCC(NC(=O)COc2ccc3ccccc3c2)CC1`, -5.56%.
With `CSc1ncnc(NCc2ccco2)c1C#N`, the cytotoxicity at 10 µM is 0.0868%.
On to `CCc1nccn1C1CCCN(C(=O)CCCNc2ncccn2)C1` (stereo unspecified), for which the cytotoxicity at 10 µM was -1.3%.
Turning to `CC1CCCCN1C(=O)c1ccc(=O)[nH]n1` (stereo unspecified), the cytotoxicity at 10 µM was found to be 3.95%.
In the case of `CN(C)C(=O)[C@H]1CCS(=O)(=O)[C@@H]2CN(c3ncc(F)cn3)C[C@H]12`, the cytotoxicity at 10 µM was -100%.
On to `COCCO[C@H]1CCN(c2cc(OC)ncn2)[C@H]1Cc1cnn(C)c1`, for which the cytotoxicity at 10 µM is -133%.
`COc1cc2cc3c(nc2cc1OC)OCCN(CC1CC1)C3`: the cytotoxicity at 10 µM came out at 5.37%.
On to `CNC(=O)[C@@H]1C[C@@H](N)CN1c1nnc(-c2ccccc2)s1`, for which the cytotoxicity at 10 µM is -36%.
With `Cc1cc(CNC2CCCN(Cc3noc(C4CC4)n3)C2)on1` (stereo unspecified), the cytotoxicity at 10 µM was -17.7%.
Regarding `c1cncc(Cc2nnc3n2CCN(CC2CCCNC2)CC3)c1` (stereo unspecified), the cytotoxicity at 10 µM is 2.1%.
Turning to `Nc1nc2c(c(NCc3ccncc3)n1)CCCC2`, the cytotoxicity at 10 µM is 4.56%.
As to `CC(C)N1CCN(C(=O)c2ccc(Cn3ccccc3=O)o2)CC1`, the cytotoxicity at 10 µM was -13.1%.
Take `Cc1nc(NC(=O)N(C)Cc2ccsc2)nn1C`: the cytotoxicity at 10 µM was 1.81%.
Turning to `Cc1cc(NC2CCN(c3ccccc3)C2)n2ncnc2n1` (stereo unspecified), the cytotoxicity at 10 µM was found to be 14.7%.
As to `CS(=O)(=O)N1CCC2(CC1)CN(CC1CC1)CC21CCNC1=O` (stereo unspecified), the cytotoxicity at 10 µM was 1.26%.
As for `COCC(=O)N1CCC2(CC1)CN(c1ccsc1)C(=O)CO2`, the figure is -75.6%; as for `NC(=O)c1cnc(NC2CC2)nc1CCNC(=O)CC1CCCC1`, 3.29%.
Turning to `CC(C)C[C@@H]1N[C@H](C(=O)NC2CCOCC2)Cc2c[nH]c3cccc1c23`, the cytotoxicity at 10 µM was 8.24%.
Regarding `CCc1ccc(C(NCC(N)=O)C(C)(C)C)o1` (stereo unspecified), the cytotoxicity at 10 µM was -7.21%.
As to `CC(C)NC(=O)N1CCC2(COCc3cnc(N4CCOCC4)nc32)C1` (stereo unspecified), the cytotoxicity at 10 µM was -8.75%.
With `COc1ccc(Cl)cc1-c1nc(N)nc(N)n1`, the cytotoxicity at 10 µM is 1.57%.
Take `CCOCCNCC1CCN(CCO)CC1`: the cytotoxicity at 10 µM is -1.46%.
As for `C[C@@H]1CN(C(=O)C2(Cn3cccn3)CC2)C[C@@]1(O)C1CCC1`, the cytotoxicity at 10 µM stood at 1.56%.
In the case of `Cc1nnc(NC(=O)NCc2ccc(F)cc2)s1`, the cytotoxicity at 10 µM was -26%.
`O=C(C1CC(=O)N(c2ccccc2Br)C1)N1CCN(CC(F)(F)F)CC1` (stereo unspecified): the cytotoxicity at 10 µM turned out to be 7.29%.
As to `O=C1CC(N2CCN(c3ccc(F)cc3)CC2)C(=O)N1Cc1cccs1` (stereo unspecified), the cytotoxicity at 10 µM was -0.31%.
For `OCC1CCCN1c1cc(NCc2ccc(Cl)s2)ncn1` (stereo unspecified), the cytotoxicity at 10 µM is -2.96%.
Under `O=C(Nc1ccc2ncsc2c1)N1CCCN([C@H]2COC[C@@H]2O)CC1` stands -53.6%.
For `COc1ccc(C2CCCN2S(=O)(=O)c2cc(F)ccc2F)cc1` (stereo unspecified), the cytotoxicity at 10 µM came to 0.585%.
Regarding `CS(=O)(=O)N1CCCCCC1C1CCN(Cc2nc(C3CC3)no2)CC1` (stereo unspecified), the cytotoxicity at 10 µM is -4.09%.
Turning to `c1csc(-c2noc(CNCCn3cccn3)n2)c1`, the cytotoxicity at 10 µM was -8.21%.
For the molecule `COc1ccc(-c2cnc(NC(C)=O)[nH]2)cc1`, the cytotoxicity at 10 µM is -0.825%.
Turning to `CN(Cc1cn2c(n1)CN(C(=O)N(C)C)CC2)Cc1ccco1`, the cytotoxicity at 10 µM turned out to be 4.44%.
As for `CCCN(CC)C(=O)c1ncn2c1CN(C)S(=O)(=O)c1ccccc1-2`, the cytotoxicity at 10 µM is -152%.
Turning to `O=C(c1ccccc1)N1C[C@H]2CC[C@@H](C1)N(Cc1cc(F)ccc1Cl)C2`, the cytotoxicity at 10 µM is -4.39%.
Under `Cc1ccc(OCC(=O)NC2(C#N)CCSCC2)cc1C` stands 5.7%.
Turning to `CC1CN(c2ccc(CNC(=O)NCc3ccoc3)cn2)CCO1` (stereo unspecified), the cytotoxicity at 10 µM was determined as 4.38%.
As for `CC(C)[C@@H]1CN(CCOc2ccccc2)C[C@H]1NS(=O)(=O)N(C)C`, the cytotoxicity at 10 µM was -43%.
As to `c1cnc(NCc2ncn3c2CN(Cc2cccnc2)CCC3)nc1`, the cytotoxicity at 10 µM was -8.81%.
In the case of `Cc1nc(CN2CCCC(N(C)Cc3c(C)noc3C)C2)no1` (stereo unspecified), the cytotoxicity at 10 µM is -0.866%.
With `Cc1cnc(CN2CCCC2c2cnn(C)c2)cn1` (stereo unspecified), the cytotoxicity at 10 µM was 0.35%.
As for `Cc1ccc(O[C@@H]2C[C@H]3CN(C(=O)c4cccnc4)CCN3C2)cc1`, the cytotoxicity at 10 µM came out at 1.06%.
As for `Cn1cc(CCC(=O)N2C[C@H]3CC[C@@H](C2)N(Cc2ccccn2)C3)cn1`, the cytotoxicity at 10 µM was -1.95%.
For `COc1ccc(CC(=O)N2CC[C@@]3(O)CCNC[C@H]3C2)c(OC)c1`, the cytotoxicity at 10 µM was 4.26%.
Take `Cc1noc(-c2cccnc2N2CCN(c3cnn(C)c3)CC2)n1`: the cytotoxicity at 10 µM was found to be 1.12%.
Regarding `Cc1nc(CN2CCN(CCOc3ccc(C(C)C)c(C)c3)CC2)no1`, the cytotoxicity at 10 µM was -11.2%.
Turning to `CN(Cc1cc2cc(F)ccc2[nH]1)C(=O)C1CC(=O)N(C(C)(C)C)C1` (stereo unspecified), the cytotoxicity at 10 µM came out at 0.993%.
`CC(=O)N1CCc2[nH]cnc2C12CCN(C(=O)Cc1ccccn1)CC2`: the cytotoxicity at 10 µM worked out at 1.76%.
As for `CN(C)C(=O)CN1C[C@H]2CC[C@@H](C1)N(C(=O)CCCn1cncn1)C2`, the figure is 0.612%; as for `O=C1NCCCCC1Sc1ccc(F)c(F)c1` (stereo unspecified), 5.58%.
Turning to `CC(C)n1cc2cc(NC(=O)CCS(C)(=O)=O)ccc2n1`, the cytotoxicity at 10 µM is -141%.
Under `Cc1nc(CN2CCc3cncnc3C2)oc1C` stands -12%; under `Cc1ccccc1C(O)CNS(=O)(=O)Cc1cccc(C#N)c1` (stereo unspecified), -5.43%.
As for `O=S(=O)(c1ccccc1)N1CCC2(CCCN2Cc2ccccc2Cl)C1` (stereo unspecified), the cytotoxicity at 10 µM was -74.5%.
Under `O=C(c1coc2ccccc12)N1CCS(=O)(=O)CC1` stands 2.64%; under `CN1C(=O)C(c2ccccc2)CC12CCN(CCN1CCCC1=O)CC2` (stereo unspecified), -14.6%; under `COC(=O)c1ccc(S(=O)(=O)NCc2cccnc2N(C)C)cc1`, 9.3%.
For `CC(C)NC(=O)N1CC[C@@H]2CN(S(C)(=O)=O)CCO[C@@H]2C1`, the cytotoxicity at 10 µM is -102%.
Under `COCc1ccccc1C(=O)N1CCCC(c2cc(C)[nH]n2)C1` (stereo unspecified) stands -23.2%.
